The record followed here is PubChem BioAssay AID624204 (Sanford-Burnham Center for Chemical Genomics, 2012).

The whole screen tested about 360,000 compounds, of which about 770 (0.21%) were called active.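 The calls were made as follows: active = inhibition at least 30% at 10 µM, raw YFP signal under a set limit, fluorescence ratio 0.5 to 1.5; inactive = the rest.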 Many of the other results were omitted from the sample, so actives are more common in it than they were.

Chain of Sentrin-specific protease 1 (Homo sapiens) (Q9P0U3 419-644 limits assumed): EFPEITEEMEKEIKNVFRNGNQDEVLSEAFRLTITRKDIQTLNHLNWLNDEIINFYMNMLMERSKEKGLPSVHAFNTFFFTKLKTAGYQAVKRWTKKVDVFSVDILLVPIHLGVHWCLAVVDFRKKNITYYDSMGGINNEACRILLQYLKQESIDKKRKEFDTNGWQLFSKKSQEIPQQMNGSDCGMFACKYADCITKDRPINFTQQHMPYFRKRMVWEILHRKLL

The experiment addresses Sentrin-specific protease 1 (Homo sapiens) (UniProt Q9P0U3). Description: blockers of SENP1 SUMO protease activity – biochemical, FRET, uHTS, primary screen (AID 624204).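 Also: 0% = enzyme with DMSO and 100% = no enzyme wells.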 The settings on record: recombinant SENP1 catalytic domain, CyPet-SUMO1-YPet FRET cleavage; at 10 µM; active compounds read high. The essentials:
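system = hSENP1 catalytic domain, recombinant | reagent = SFCypet-SUMO1-SFYpet substrate at 25 nM | doses = one dose per compound, 10 µM, 0.5% DMSO | incubation = enzyme reaction for 50 min at room temperature, dark | measured by = FRET, CFP and YFP emission | controls = no-enzyme low, enzyme-DMSO high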
Usually inhibition stands for the relative decrease from the control value, in per cent. `CCOCCc1c(O)[nH]c(=S)[nH]c1=O`: the inhibition is -0.672% (inactive).
On to `COc1ccccc1N=Nc1c(O)[nH]c(=S)[nH]c1=O`, for which the inhibition was 48.9% (active).
The same measure for `CCCOC(=O)C1C2c3ccccc3C(c3ccccc32)C1C(=O)O` (stereo not given): -1.79% (inactive); for `CC(CC(C#N)(c1ccccc1)c1ccccc1)N1CCCCC1` (stereo not given): 1.04% (inactive).
The same measure for `O=C1N=c2ccccc2=C/C1=C\c1c(O)[nH]c(=S)[nH]c1=O`: -11.3% (inactive).
